Screens as filed in PubChem BioAssay.
Compounds with a hit are over-represented: about 2.1% of the library has one in this group of screens.
SUMO1 PPI mod: modulators of human SUMO1-mediated protein-protein interactions | inhibition, % at 20 µM | SUMO1 binding to a labelled peptide, TR-FRET, 1 h | 360,000 tested, 0.33% active; in the data active = inhibition above about 37%
DNMT1 inh: blocks human DNA methyltransferase DNMT1 | P26358 | 360,000 tested, 0.83% active | DNMT1 molecular beacon, Hinp1I cleavage, fluorescence | AID 588458 | inhibition (reported as % activation of signal), % at 10 µM; in the data active = inhibition above about 50%
LMPTP inh: LMPTP (human) inhibition. P24666. recombinant LMPTP-A, OMFP fluorogenic substrate, fluorescence intensity. inhibition, % at 20 µM. 360,000 tested, 0.22% active;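 active = compounds that cut the enzyme signal by at least half of the control window in the single-dose screen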
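material = LMPTP-A | quantity = 0.625 nM enzyme | reagent = OMFP substrate, 400 µM final | buffer or medium = Bis-Tris pH 6.0, DTT, detergent | detection = endpoint fluorescence intensity from OMFP dephosphorylation | dosing = single 20 µM dose | read-out basis = % inhibition relative to no-enzyme and uninhibited control wells | control set = no-enzyme and uninhibited controls | timing = 50 min at room temperature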
Scp-1 inhibitor: blocks human Scp-1 phosphatase activity; inhibition, % at 20 µM; Q9GZU7; Recombinant Scp1, phosphopeptide, malachite green phosphate absorbance; 340,000 tested, 0.88% active;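 active = inhibition above about 50% at 20 µM, limit read from the data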
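assay system = SCP-1 phosphatase catalytic domain, residues 76-261 | buffer or medium = 50 mM Tris acetate pH 5.5, 0.005% Tween-20, 10 mM MgCl2 | incubation = enzyme reaction 45 min at room temperature, colour 5 min, stabilisation 30 min | signal = Phosphate-binding colour reagent, absorbance read at 630 nm | measure = % inhibition at 20 µM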
STEP inh: blocks human striatal-enriched tyrosine phosphatase | 360,000 tested, 0.25% active | AID 588621 | inhibition, % at 20 µM | recombinant STEP, OMFP fluorogenic substrate, fluorescence;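 active = inhibition at 20 µM, scaled per plate between control wells, above about 37%, limit read from the data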
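Material: STEP (striatal-enriched tyrosine phosphatase) enzyme, cell-free | Medium: 50 mM Bis-Tris pH 6.0 with 2.5 mM DTT and 0.005% Tween 20 | Read-out: Percent inhibition scaled to no-enzyme and uninhibited-enzyme controls, plate-pattern corrected | Signal: Fluorescence read at 480 nm ex / 540 nm em | Times: 20 min reaction, room temperature, in the dark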
GRK2 aptamer HTS: blocks RNA aptamer binding to human GRK2. 330,000 tested, 0.59% active. bead flow cytometry, FAM-aptamer displacement from GRK2. inhibition of aptamer binding, % at 10 µM. P25098;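 active = inhibition of aptamer binding above 40%, roughly 3 SD of noise, on plates passing a quality check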;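 also: median bead fluorescence of bound FAM aptamer so fluorescent compounds give negative values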
Target sequence (P25098 whole entry, looked up): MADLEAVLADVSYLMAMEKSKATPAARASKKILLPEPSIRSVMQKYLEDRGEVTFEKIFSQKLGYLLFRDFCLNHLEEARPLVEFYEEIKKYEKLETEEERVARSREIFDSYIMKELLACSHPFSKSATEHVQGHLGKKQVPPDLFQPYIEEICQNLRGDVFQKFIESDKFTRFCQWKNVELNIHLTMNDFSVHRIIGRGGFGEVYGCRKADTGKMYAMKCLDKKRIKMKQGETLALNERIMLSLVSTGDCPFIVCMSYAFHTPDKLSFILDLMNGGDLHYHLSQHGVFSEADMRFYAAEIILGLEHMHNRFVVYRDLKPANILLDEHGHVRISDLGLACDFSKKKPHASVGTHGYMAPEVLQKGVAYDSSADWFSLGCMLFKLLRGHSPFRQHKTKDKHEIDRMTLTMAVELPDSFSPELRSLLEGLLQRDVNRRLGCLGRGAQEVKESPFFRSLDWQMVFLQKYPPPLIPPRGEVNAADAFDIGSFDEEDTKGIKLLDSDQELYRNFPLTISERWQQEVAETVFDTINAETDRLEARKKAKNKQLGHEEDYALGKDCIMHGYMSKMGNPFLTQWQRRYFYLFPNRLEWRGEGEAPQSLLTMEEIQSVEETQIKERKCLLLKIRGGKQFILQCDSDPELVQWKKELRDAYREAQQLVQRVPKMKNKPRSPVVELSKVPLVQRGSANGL
Scp-1 conf: confirmation of human Scp-1 phosphatase inhibitors | shares compounds with Scp-1 inhibitor | recombinant SCP-1 catalytic domain, phosphate release, malachite green absorbance | inhibition, % at 20 µM | 2,500 tested, 61% active
Scp-1 MG ctr: colorimetric interference in Scp-1 counter-screen | shares compounds with Scp-1 inhibitor | 2,500 tested, under 10 active | Colorimetric interference counterscreen, malachite green absorbance 630 nm | AID 540313 | apparent inhibition (interference), % at 20 µM;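 also: compounds added after enzyme reaction finished so only phosphate colour detection is probed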
Scp1 DSF: validation of human Scp-1 inhibitors by thermal shift binding | shares compounds with Scp-1 inhibitor | Recombinant SCP1, Sypro Orange thermal shift Tm | thermal shift relative to vanadate control, % at 40 µM | 1,500 tested, 25% active | AID 540329;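 active = substances whose mean melting-temperature shift, as a percentage of the reference inhibitor's shift, reaches about 5.3%, limit read from the data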
Hits are given with their value.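 The calls were made as follows, unless noted: active = inhibition of at least 30% at 20 µM; inactive = the rest.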

O=C(CCCCCCCC(=O)NNC(=O)Nc1ccccc1)NNC(=O)Nc1ccccc1 was read as SUMO1 PPI mod inactive, DNMT1 inh inactive, LMPTP inh inactive, Scp-1 inhibitor 73.5, STEP inh inactive, GRK2 aptamer HTS inactive, Scp-1 conf 64.8, Scp-1 MG ctr inactive and Scp1 DSF inactive.
`Cc1ccc(NC(=O)CC2C(=O)NCCN2C(=O)c2ccc(F)cc2)cc1` (stereo not drawn) gave SUMO1 PPI mod inactive, DNMT1 inh inactive, LMPTP inh inactive, Scp-1 inhibitor inactive, STEP inh inactive, GRK2 aptamer HTS inactive, Scp-1 conf inactive and Scp-1 MG ctr inactive.
CCN(CC)S(=O)(=O)c1ccc(NN=c2c(=O)c3ccccc3c2=O)cc1 was read as SUMO1 PPI mod inactive, DNMT1 inh inactive, LMPTP inh inactive, Scp-1 inhibitor inactive, STEP inh inactive and GRK2 aptamer HTS inactive.
Screening COc1cccc(OCCOc2ccc(/C=C3/SC(=S)NC3=O)cc2)c1 returned SUMO1 PPI mod inactive, DNMT1 inh inactive, LMPTP inh inactive, Scp-1 inhibitor 56.4, STEP inh inactive, GRK2 aptamer HTS inactive, Scp-1 conf inactive and Scp-1 MG ctr inactive.
Cc1ccc(C(=O)NCc2ccccn2)cc1S(=O)(=O)N1CCOCC1 was read as SUMO1 PPI mod inactive, DNMT1 inh inactive, LMPTP inh inactive, Scp-1 inhibitor inactive, STEP inh inactive and GRK2 aptamer HTS inactive.
For Cc1cc(NC(=O)CSCC(=O)N(c2cccc(Cl)c2)C(C(=O)NC2CCCCC2)c2ccc(O)c(O)c2)no1 (stereo not drawn) the results were SUMO1 PPI mod inactive, DNMT1 inh inactive, LMPTP inh inactive, Scp-1 inhibitor 50, STEP inh inactive, GRK2 aptamer HTS inactive, Scp-1 conf inactive and Scp-1 MG ctr inactive.
O=C1CCCC(O)=C1C(C#Cc1ccccc1)C1=C(O)CCCC1=O was read as SUMO1 PPI mod inactive, DNMT1 inh inactive, LMPTP inh inactive, Scp-1 inhibitor inactive, STEP inh inactive and GRK2 aptamer HTS inactive.
For CCOC(=O)C1CCN(C2CC(=O)N(c3ccc(OCC)cc3)C2=O)CC1 (stereo not drawn) the results were SUMO1 PPI mod inactive, DNMT1 inh inactive, LMPTP inh inactive, Scp-1 inhibitor 52.2, STEP inh inactive, GRK2 aptamer HTS inactive, Scp-1 conf inactive and Scp-1 MG ctr inactive.
Cc1ccn2c(=O)nc(SCC(=O)NCc3ccco3)nc2c1 was read as SUMO1 PPI mod inactive, DNMT1 inh inactive, LMPTP inh inactive, Scp-1 inhibitor 72, STEP inh inactive, GRK2 aptamer HTS inactive, Scp-1 conf 35, Scp-1 MG ctr inactive and Scp1 DSF inactive.
Cc1ccc(/C=N/Nc2cc(C)nc(NCc3ccccc3)n2)cc1 was read as SUMO1 PPI mod inactive, DNMT1 inh inactive, LMPTP inh inactive, Scp-1 inhibitor inactive, STEP inh inactive and GRK2 aptamer HTS inactive.
COc1ccc(NC(=O)Nc2cccc3c2O[C@H](CN(C)C(=O)NC(C)C)[C@@H](C)CN([C@H](C)CO)C3=O)cc1 was read as SUMO1 PPI mod inactive, DNMT1 inh inactive, LMPTP inh inactive, Scp-1 inhibitor inactive, STEP inh inactive and GRK2 aptamer HTS inactive.
O=C(O)c1cccc(CN2C(=O)c3ccccc3C2=O)c1 was read as SUMO1 PPI mod inactive, DNMT1 inh inactive, LMPTP inh inactive, Scp-1 inhibitor inactive, STEP inh inactive and GRK2 aptamer HTS inactive.
CCOc1cc(Br)c(Br)c(C=Nc2ccc(NC(C)=O)cc2)c1O was read as SUMO1 PPI mod inactive, DNMT1 inh inactive, LMPTP inh inactive, Scp-1 inhibitor 75.0, STEP inh inactive, GRK2 aptamer HTS inactive, Scp-1 conf 71.8, Scp-1 MG ctr inactive and Scp1 DSF inactive.
For CC(=O)Nc1ccc(N=Cc2c(O)c(C(=O)Nc3ccccc3)cc3ccccc23)cc1 the results were Scp-1 inhibitor inactive and GRK2 aptamer HTS inactive.
Screening CCOC(=O)/C=C1\CC(C(=O)OCC)Oc2c(OC)cccc21 (stereo not drawn) returned SUMO1 PPI mod inactive, DNMT1 inh inactive, LMPTP inh inactive, Scp-1 inhibitor 103, STEP inh inactive, GRK2 aptamer HTS inactive, Scp-1 conf 67, Scp-1 MG ctr inactive and Scp1 DSF inactive.
`CCCC(NC(=O)Cc1c(C)c2cc3c(C)c(C)oc3c(C)c2oc1=O)C(=O)N[C@@H](Cc1ccccc1)C(=O)O` (stereo partly drawn) gave SUMO1 PPI mod inactive, DNMT1 inh inactive, LMPTP inh inactive, Scp-1 inhibitor 98, STEP inh inactive, GRK2 aptamer HTS inactive, Scp-1 conf 88, Scp-1 MG ctr inactive and Scp1 DSF inactive.
COc1ccc2cc(CN(CC3CCCO3)C(=S)NCc3ccco3)c(=O)[nH]c2c1 (stereo not drawn) was read as SUMO1 PPI mod inactive, DNMT1 inh inactive, LMPTP inh inactive, Scp-1 inhibitor inactive, STEP inh inactive and GRK2 aptamer HTS inactive.
For COc1ccc(Cc2c(-c3ccccc3)nc3ccc(Cl)cn23)c(C)c1 the results were SUMO1 PPI mod inactive, DNMT1 inh inactive, LMPTP inh inactive and STEP inh inactive.
For O=C(O)Cc1ccc(NC(=O)c2ccc3c(c2)C(=O)N(Cc2ccco2)C3=O)cc1 the results were SUMO1 PPI mod inactive, DNMT1 inh inactive, LMPTP inh inactive, Scp-1 inhibitor 69, STEP inh inactive, GRK2 aptamer HTS inactive, Scp-1 conf 58, Scp-1 MG ctr inactive and Scp1 DSF 6.8.
COc1ccc(-n2c(Cc3cccn3C)nnc2SCC(=O)Nc2cccc(OC)c2)cc1 was read as SUMO1 PPI mod inactive, DNMT1 inh inactive, LMPTP inh inactive, Scp-1 inhibitor inactive, STEP inh inactive and GRK2 aptamer HTS inactive.
Screening CCOC(=O)c1cc(-c2ccco2)nn1-c1ccc(C)cc1 returned SUMO1 PPI mod inactive, DNMT1 inh inactive, LMPTP inh inactive, Scp-1 inhibitor inactive, STEP inh inactive and GRK2 aptamer HTS inactive.
Screening O=C(O)Cc1sc(N/N=C\c2ccccc2)nc1-c1ccccc1 returned SUMO1 PPI mod inactive, DNMT1 inh 90, LMPTP inh inactive, Scp-1 inhibitor 54, STEP inh inactive, GRK2 aptamer HTS inactive, Scp-1 conf 75, Scp-1 MG ctr inactive and Scp1 DSF 18.
Screening CN(Nc1cccc(Cl)c1)c1cccc(Cl)c1 returned SUMO1 PPI mod inactive, DNMT1 inh inactive, LMPTP inh inactive, Scp-1 inhibitor inactive and STEP inh inactive.
`CN(Cc1nccn1C)C(=O)c1ccc2nc(Cc3ccccc3F)oc2c1` gave SUMO1 PPI mod inactive, DNMT1 inh inactive, LMPTP inh inactive, Scp-1 inhibitor inactive, STEP inh inactive and GRK2 aptamer HTS inactive.
`Nc1nc(CCOc2ccc(F)cc2)cs1` gave SUMO1 PPI mod inactive, DNMT1 inh inactive, LMPTP inh inactive, Scp-1 inhibitor inactive and STEP inh inactive.
